pIC50, pKi: −log10 of the molar value.
Experiments:
[1] = target: T1, Sodium-dependent dopamine transporter (Rattus norvegicus, UniProt P23977); assay: Displacement of [3H]WIN-35428 binding to the dopamine transporter in rat caudate putamen tissue.; type: tissue-based
[2] = target: T1, Sodium-dependent dopamine transporter; assay: Inhibition of [3H]dopamine uptake in rat caudate putamen tissue.; type: functional, tissue-based
Procedure, shortened: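 Rat caudate putamen chopped into 225 µm slices, in oxygenated Krebs-HEPES at 37 °C. Stopped with ice-cold buffer and filtered; accumulated label extracted in methanol/HCl and counted by scintillation. Specific uptake; IC50 by linear regression on the linear portion of the concentration–response curve.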

T1 sequence (P23977 whole entry): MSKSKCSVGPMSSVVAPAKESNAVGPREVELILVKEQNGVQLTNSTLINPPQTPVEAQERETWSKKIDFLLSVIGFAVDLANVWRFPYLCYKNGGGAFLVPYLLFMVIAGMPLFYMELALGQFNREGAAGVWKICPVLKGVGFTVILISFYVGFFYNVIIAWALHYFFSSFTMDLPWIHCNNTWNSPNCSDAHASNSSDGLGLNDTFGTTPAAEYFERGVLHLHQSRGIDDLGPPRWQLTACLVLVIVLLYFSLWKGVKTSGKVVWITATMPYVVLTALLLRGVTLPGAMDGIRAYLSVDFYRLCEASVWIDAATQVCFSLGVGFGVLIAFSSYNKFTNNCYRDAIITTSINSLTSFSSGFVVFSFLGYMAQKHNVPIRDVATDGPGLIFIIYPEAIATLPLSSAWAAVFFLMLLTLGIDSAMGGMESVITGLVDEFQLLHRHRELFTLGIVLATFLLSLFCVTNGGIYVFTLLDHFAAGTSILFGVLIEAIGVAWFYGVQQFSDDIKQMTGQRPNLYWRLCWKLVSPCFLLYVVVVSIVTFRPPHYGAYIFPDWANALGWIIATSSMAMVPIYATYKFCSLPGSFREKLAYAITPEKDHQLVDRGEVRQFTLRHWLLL

Compound	pKi [1]	pIC50 [2]
CN1[C@@H]2CC[C@H]1C[C@@H](OC(c1ccc(F)cc1)c1ccc(Br)cc1)C2 (stereo not given in full)	7.82	7.57
CN1[C@@H]2CC[C@H]1C[C@@H](OC(c1ccccc1)c1cccc(Br)c1)C2 (stereo not given in full)	7.57	6.98
CN1[C@@H]2CC[C@H]1C[C@@H](OC(c1ccc(F)cc1)c1cccc(C(F)(F)F)c1)C2 (stereo not given in full)	7.06	6.74
CN1[C@@H]2CC[C@H]1C[C@@H](OC(c1ccccc1)c1cccc([N+](=O)[O-])c1)C2 (stereo not given in full)	6.73	6.10
Cc1cccc(C(O[C@H]2C[C@H]3CC[C@@H](C2)N3C)c2ccc(F)cc2)c1 (stereo not given in full)	7.51	6.97
CN1[C@@H]2CC[C@H]1C[C@@H](OC(c1ccc(F)cc1)c1cccc(Cl)c1)C2 (stereo not given in full)	7.63	6.91
Cc1cccc(C(O[C@H]2C[C@H]3CC[C@@H](C2)N3C)c2ccccc2)c1 (stereo not given in full)	7.11	6.65
CN1[C@@H]2CC[C@H]1C[C@@H](OC(c1ccc(F)cc1)c1cccc(Br)c1)C2 (stereo not given in full)	7.42	6.75
CN1[C@@H]2CC[C@H]1C[C@@H](OC(c1ccc(F)cc1)c1cccc(F)c1)C2 (stereo not given in full)		6.86
CN1[C@@H]2CC[C@H]1C[C@@H](OC(c1ccccc1)c1ccc(F)c(F)c1)C2 (stereo not given in full)	7.55	6.74
CN1[C@@H]2CC[C@H]1C[C@@H](OC(c1ccccc1)c1ccccc1Cl)C2 (stereo not given in full)		6.01
